Measured values published in ChEMBL document CHEMBL4732187, “Tetrahydroindazole inhibitors of CDK2/cyclin complexes” (Eur J Med Chem, 2021).
Activity calls are given as the source filed them. No cut-off for these calls is given here.

How the values were obtained:
CDK2/Cyclin A2 = CDK2/Cyclin A2 (Homo sapiens, UniProt P24941); experiment: Inhibition of human N-terminal GST-tagged CDK2 (1 to 298 residues)/Cyclin A (174 to 432 residues) expressed in Escherichia coli Turner (DE3) cells assessed as reduction in ADP formation using PKTPKKAKKL as substrate by resorufin dye based fluorescence assay
CDK2/Cyclin A1 = CDK2/Cyclin A1 (Homo sapiens, UniProt P24941); experiment: Inhibition of CDK2/Cyclin A1 (unknown origin) using histone H1 as substrate preincubated for 20 mins followed by 33P-ATP addition and measured after 2 hrs by filter binding method; assay type: protein-complex assay
[1] = biological target: Cyclin-dependent kinase 2/cyclin E1 (Homo sapiens, UniProt P24941); experiment: Inhibition of CDK2/Cyclin E (unknown origin) using histone H1 as substrate preincubated for 20 mins followed by 33P-ATP addition and measured after 2 hrs by filter binding method; assay type: protein-complex assay
CDK2/Cyclin O = CDK2/Cyclin O (Homo sapiens, UniProt P22674+P24941); experiment: Inhibition of CDK2/Cyclin-O (unknown origin) using histone H1 as substrate preincubated for 20 mins followed by 33P-ATP addition and measured after 2 hrs by filter binding method; assay type: protein-complex assay
MCF7 = experiment: Antiproliferative activity against human MCF7 cells assessed as reduction in cell viability up to 200 uM after 72 hrs by alamarBlue assay; assay type: functional, cell-based; settings: dose microM <=200, time 72.0 hrs
How it was run: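 MCF-7 cells seeded at 5000 per well and incubated overnight at 37 °C, 5% CO₂, then exposed to 8 concentrations from 0.00256 μM to 200 μM for 72 h. alamarBlue was then added and incubated 90 min at 37 °C. Proliferating cells were read by fluorescence (ex 530 nm, em 590 nm). Staurosporine served as positive control.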

[2] = biological target: Cyclin-dependent kinase 2 (Homo sapiens, UniProt P24941); experiment: Binding affinity to T7-tagged CDK2 (unknown origin) expressed in bacteriophage infected Escherichia coli BL21 incubated for 1 hr by magnetic beads based qPCR anlaysis
[3] = Apparent permeability across apical to basolateral side in MDCK cells at 1 uM after 2 hrs by LC-MS/MS analysis; assay type: ADME, cell-based, Canis lupus familiaris; settings: dog
How it was run: (§1)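 MDCK monolayers were washed twice with pre-warmed HBSS (10 mM HEPES, pH 7.4) and equilibrated for 30 min at 37 °C. Compound at 1 μM in HBSS (0.5% DMSO final) was added to the apical or the basolateral donor side. After 2 h at 37 °C, donor and receiver samples were quenched in cold methanol with internal standards and analysed by LC-MS/MS. Runs were in duplicate; 100 μM Lucifer Yellow checked monolayer integrity.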

[4] = Apparent permeability across basolateral to apical side in MDCK cells at 1 uM after 2 hrs by LC-MS/MS analysis; assay type: ADME, cell-based, Canis lupus familiaris; settings: dog; how it was run: as §1
[5] = Efflux ratio of apparent permeability across basolateral to apical side over apical to basolateral side in MDCK cells at 1 uM after 2 hrs by LC-MS/MS analysis; assay type: ADME, cell-based, Canis lupus familiaris; settings: dog
How it was run: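 MDCK monolayers washed twice with pre-warmed HBSS (10 mM HEPES, pH 7.4) and equilibrated 30 min at 37 °C. 1 μM working solution (0.5% DMSO final) added to apical or basolateral donor side, 37 °C for 2 h, run in duplicate. Donor and receiver samples quenched in cold methanol with internal standards and quantified by LC-MS/MS. Monolayer integrity checked by Lucifer Yellow (100 μM) leakage.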

[6] = Permeability across apical to basolateral side in MDCK cells assessed as drug recovery at 1 uM after 2 hrs by LC-MS/MS analysis; assay type: ADME, cell-based, Canis lupus familiaris; settings: dog; how it was run: as §1
[7] = Permeability across basolateral to apical side in MDCK cells at 1 uM after 2 hrs by LC-MS/MS analysis; assay type: ADME, cell-based, Canis lupus familiaris; settings: dog; how it was run: as §1

Row | SMILES | IC50 (CDK2/Cyclin A2) | further results
1 | Cc1nn(-c2nc3ccccc3s2)c2c1C(=O)CC(C)(C)C2Br (stereo not drawn) | > 1000 µM | 
2 | Cc1nn(-c2ccc(NS(N)(=O)=O)cn2)c2c1C(=O)CC(C)(C)C2Br (stereo not drawn) | 2.4 µM | 
3 | Cc1nn(-c2ccncn2)c2c1C(=O)CC(C)(C)C2Br (stereo not drawn) | 1.5 µM | IC50 (CDK2/Cyclin A1): 0.0464 µM; IC50 [1]: 0.0089 µM; IC50 (CDK2/Cyclin O): 0.0416 µM; Activity (MCF7): inactive; Kd [2]: 4.5 µM
4 | COCCc1ccc(OCC(O)CNC(C)C)cc1 (stereo not drawn) [METOPROLOL] |  | Papp A→B at 2 h, 1 µM [3]: 26.9 ×10⁻⁶ cm/s; Papp B→A at 2 h, 1 µM [4]: 21.2 ×10⁻⁶ cm/s; Ratio [5]: 0.79; Drug recovery [6]: 90.7%; Drug recovery [7]: 90.4%
5 | Cc1nn(CCC#N)c2c1C(=O)CC(C)(C)C2Br (stereo not drawn) | > 1000 µM | 
6 | Cc1nn(-c2ccccn2)c2c1C(=O)CC(C)(C)C2Cl (stereo not drawn) | 4.9 µM | 
7 | Cc1nn(-c2ccccn2)c2c1C(=O)CC(C)(C)C2N=[N+]=[N-] (stereo not drawn) | 4.5 µM | 
8 | Cc1nn(-c2ccccn2)c2c1C(=O)CC(C)(C)C2F (stereo not drawn) | 21 µM | 
9 | CC(=O)Nc1ccc(-n2nc(C)c3c2C(Br)C(C)(C)CC3=O)nc1 (stereo not drawn) | 3.6 µM | 
10 | C[C@H]1O[C@@H](O[C@H]2[C@@H](O)C[C@H](O[C@H]3[C@@H](O)C[C@H](O[C@H]4CC[C@@]5(C)[C@H](CC[C@@H]6[C@@H]5C[C@@H](O)[C@]5(C)[C@@H](C7=CC(=O)OC7)CC[C@]65O)C4)O[C@@H]3C)O[C@@H]2C)C[C@H](O)[C@@H]1O [DIGOXIN] |  | Drug recovery [6]: 77.1%; Drug recovery [7]: 83.7%
11 | Cc1ccc(-n2nc(C)c3c2C(Br)C(C)(C)CC3=O)nc1 (stereo not drawn) | 7.5 µM | 
12 | Cc1nn(-c2ccccn2)c2c1C(=O)CC(C(C)C)C2Br (trans isomer) | 130 µM | 
13 | Cc1nn(-c2ccncc2)c2c1C(=O)CC(C)(C)C2Br (stereo not drawn) | 10.5 µM | 
14 | Cc1nn(S(=O)(=O)c2ccc([N+](=O)[O-])cc2)c2c1C(=O)CC(C)(C)C2Br (stereo not drawn) | > 1000 µM | 
15 | Cc1nn(-c2ccccn2)c2c1C(O)CC(C)(C)C2Br (stereo not drawn) | 560 µM | 
16 | Cc1nn(-c2ccccn2)c2c1/C(=N/O)CC(C)(C)C2Br (stereo not drawn) | 59 µM | 
17 | Cc1nn(-c2ncccn2)c2c1C(=O)CC(C)(C)C2Br (stereo not drawn) | 9.3 µM | 
18 | Cc1nn(-c2ccc(Cl)cn2)c2c1C(=O)CC(C)(C)C2Br (stereo not drawn) | 3 µM | 
19 | COC(=O)CC(=O)Nc1ccc(-n2nc(C)c3c2C(Br)C(C)(C)CC3=O)nc1 (stereo not drawn) | 2.7 µM | 
20 | Cc1nn(-c2ccccn2)c2c1C(=O)CC(C)(C)C2Sc1ccccc1 (stereo not drawn) | 12 µM | 
21 | Cc1nn(-c2ccccn2)c2c1C(=O)CC(C)C2Br (cis isomer) | 31 µM | 
22 | Cc1nn(-c2ccc(N)cn2)c2c1C(=O)CC(C)(C)C2Br (stereo not drawn) | 4.6 µM | 
23 | CC1(C)CC(=O)c2cnn(-c3ccccn3)c2C1 | > 1000 µM | 
24 | Cc1cccnc1-n1nc(C)c2c1CC(C)(C)C(Br)C2=O (stereo not drawn) | 180 µM | 
25 | Cc1nn(-c2ccccn2)c2c1C(=O)CC(c1ccccc1)C2Br (stereo not drawn) | > 1000 µM | 
26 | Cc1nn(-c2ccc([N+](=O)[O-])cn2)c2c1C(=O)CC(C)(C)C2Br (stereo not drawn) | 3.1 µM | 

Row | SMILES | IC50 (CDK2/Cyclin A2) | further results
27 | Cc1nn(-c2ncccc2C(F)(F)F)c2c1C(=O)C(Br)C(C)(C)C2 (stereo not drawn) | 230 µM | 
28 | CC(C)Cc1nn(-c2ccccn2)c2c1C(=O)CC(C)(C)C2Br (stereo not drawn) | 820 µM | 
29 | Cc1nn(-c2ccccn2)c2c1C(=O)CCC2Br (stereo not drawn) | 130 µM | 
30 | Cc1nn(-c2ccccn2)c2c1C(=O)CC(C)(C)C2C (stereo not drawn) | 200 µM | 
31 | Cc1nn(-c2ccccn2)c2c1C(=O)NCC(C)(C)C2Br (stereo not drawn) | 12 µM | 
32 | Cc1nn(-c2ccc3ccccc3c2)c2c1C(=O)CC(C)(C)C2Br (stereo not drawn) | 37 µM | 
33 | COC1c2c(c(C)nn2-c2ccccn2)C(=O)CC1(C)C (stereo not drawn) | 46 µM | 
34 | Cc1nn(-c2ccccn2)c2c1C(=O)CC(C)(C)C2O (stereo not drawn) | 110 µM | 
35 | Cc1nn(-c2ccccn2)c2c1NC(=O)CC(C)(C)C2 | > 1000 µM | 
36 | Cc1nn(-c2ccccn2)c2c1C(=O)CC(C)(C)C2N (stereo not drawn) | 350 µM | 
37 | Cc1cccnc1-n1nc(C)c2c1C(Br)C(C)(C)CC2=O (stereo not drawn) | > 1000 µM | 
38 | Cc1nn(-c2ccccn2)c2c1C(=O)CC(C)(C)C2 | 110 µM | 
39 | Cc1nn(-c2ccccn2)c2c1C(=O)CC(C)(C)C2S(=O)(=O)c1ccccc1 (stereo not drawn) | 107 µM | 
40 | Cc1nn(-c2ccc(Cl)nn2)c2c1C(=O)CC(C)(C)C2Br (stereo not drawn) | 26 µM | 
41 | Cc1ccc(NC(=O)c2ccc(CN3CCN(C)CC3)cc2)cc1Nc1nccc(-c2cccnc2)n1 [IMATINIB] |  | Drug recovery [6]: 56.6%; Drug recovery [7]: 69.9%
42 | Cc1nn(-c2ccccn2)c2c1C(=O)NCC(C)(C)C2 | > 1000 µM | 
43 | Cc1nn(-c2nccs2)c2c1C(=O)CC(C)(C)C2Br (stereo not drawn) | 2.2 µM | IC50 (CDK2/Cyclin A1): 0.0243 µM; IC50 [1]: 0.0023 µM; IC50 (CDK2/Cyclin O): 0.0331 µM; Activity (MCF7): inactive; Kd [2]: 4.8 µM
44 | Cc1nn(-c2ccccn2)c2c1C(=O)CC(C)(C)C2N(C)C (stereo not drawn) | 630 µM | 
45 | Cc1nn(-c2ccc(NS(C)(=O)=O)cn2)c2c1C(=O)CC(C)(C)C2Br (stereo not drawn) | 19 µM | 
46 | Cc1nn(-c2cnccn2)c2c1C(=O)CC(C)(C)C2Br (stereo not drawn) | 97 µM | 
47 | Cc1nn(-c2ncccc2C(F)(F)F)c2c1C(=O)CC(C)(C)C2Br (stereo not drawn) | 460 µM | 
48 | COc1cccc(-n2nc(C)c3c2C(Br)C(C)(C)CC3=O)n1 (stereo not drawn) | 2.1 µM | 
49 | Cc1nn(-c2ccccn2)c2c1C(=O)CC(C(C)C)C2Br (stereo in doubt) | 470 µM | 
50 | CC1(C)CC(=O)c2cnn(-c3ccccn3)c2C1Br (stereo not drawn) | 160 µM | 
51 | Cc1nn(-c2ccc(C(F)(F)F)cn2)c2c1C(=O)CC(C)(C)C2Br (stereo not drawn) | 6.7 µM | 
52 | Cc1nn(-c2ccccn2)c2c1C(=O)CC(C)C2Br (stereo in doubt) | 4.8 µM | 
